Data taken from ChEMBL document CHEMBL3297707, “Dual protonophore-chitinase inhibitors dramatically affect O. volvulus molting” (J Med Chem, 2014).
Active and inactive are the calls of the source. The calls are words filed in the database; no cut-off is given here.

How the values were obtained:
Brugia malayi = assay: Inhibition of Brugia malayi chitinase using 20 uM 4-methylumbelliferyl-N,N',N''-beta-chitotrioside as substrate at 10 uM after 10 mins by microplate reader analysis
Entamoeba histolytica = assay: Inhibition of Entamoeba histolytica chitinase using 20 uM 4-methylumbelliferyl-N,N',N''-beta-chitotrioside as substrate at 10 uM after 10 mins by microplate reader analysis
Chitinase [1] = target: T1, Chitinase (Onchocerca volvulus, UniProt Q25615); assay: Inhibition of Onchocerca volvulus L3 larvae chitinase using 20 uM 4-methylumbelliferyl-N,N',N''-beta-chitotrioside as substrate after 10 mins by microplate reader analysis
T1 sequence (Q25615 whole entry): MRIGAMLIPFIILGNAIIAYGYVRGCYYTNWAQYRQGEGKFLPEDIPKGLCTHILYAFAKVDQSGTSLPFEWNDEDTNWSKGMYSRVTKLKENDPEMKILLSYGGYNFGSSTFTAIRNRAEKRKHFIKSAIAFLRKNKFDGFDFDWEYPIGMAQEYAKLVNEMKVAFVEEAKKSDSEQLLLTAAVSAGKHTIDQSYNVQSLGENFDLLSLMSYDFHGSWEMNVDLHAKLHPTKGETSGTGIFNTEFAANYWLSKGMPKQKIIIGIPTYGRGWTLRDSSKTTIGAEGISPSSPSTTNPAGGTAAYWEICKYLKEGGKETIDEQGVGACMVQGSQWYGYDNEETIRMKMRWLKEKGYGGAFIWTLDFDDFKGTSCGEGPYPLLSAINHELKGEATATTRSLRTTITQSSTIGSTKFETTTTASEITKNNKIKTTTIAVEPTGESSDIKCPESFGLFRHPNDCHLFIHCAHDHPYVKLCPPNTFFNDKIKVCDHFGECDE

Caenorhabditis elegans [2] = assay: Drug accumulation in Caenorhabditis elegans at 10 uM after 6 hrs by LC-MS analysis; format: ADME, organism-based; settings: in vivo
How it was run: (§1)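 Synchronized worms grown to late L4 on E. coli OP50 at 25 °C for 40 h, washed and suspended in M9 (~5–10 worms/μL). Compound added at 10 μM (~2 nmol/mg worm) for 6 or 12 h at rt. Worms washed with 0.1% SDS, then water, and lyophilized. Extracted in cold MeOH/MeCN (1:1) with internal standard and quantified by LC-TOF MS against calibration in blank worms. Mean ± sd, n = 3, nmol/mg worm.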

[3] = target: T2, Chitinase (Onchocerca volvulus) (UniProt Q25615); assay: Inhibition of Onchocerca volvulus L3 larvae chitinase using 20 uM 4-methylumbelliferyl-N,N',N''-beta-chitotrioside as substrate at 10 uM after 10 mins by microplate reader analysis
T2 sequence (whole entry): T1 sequence (Q25615 whole entry)

Plasmodium falciparum = assay: Inhibition of Plasmodium falciparum chitinase using 20 uM 4-methylumbelliferyl-N,N',N''-beta-chitotrioside as substrate at 10 uM after 10 mins by microplate reader analysis
HEK-293T [4] = assay: Protonophoric activity in human HEK293T/17 cells assessed as mitochondrial membrane depolarization at 50 uM for 30 mins by TMRE dye based fluorescence spectrometry; format: functional, cell-based
How it was run: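 HEK 293T/17 cells suspended at 1–2 × 10^6/mL in 10% FBS DMEM, given 50 μM compound or DMSO for 30 min at 37 °C, then stained with TMRE (~450 nM final) for 30 min in the dark at 37 °C. After washes in 0.2% BSA/PBS, fluorescence read on a plate reader (ex 549, em 575 nm). Mean ± sd, n = 3.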

Caenorhabditis elegans [5] = assay: Drug metabolism in Caenorhabditis elegans assessed as sulfated metabolite formation after 12 hrs by LC/MS analysis; format: ADME, organism-based; settings: in vivo
Caenorhabditis elegans [6] = assay: Drug metabolism in Caenorhabditis elegans assessed as 5-iodo closantel formation after 12 hrs by LC/MS analysis; format: ADME, organism-based; settings: in vivo
Caenorhabditis elegans [7] = assay: Drug metabolism in Caenorhabditis elegans assessed as glycosylated metabolite formation after 12 hrs by LC/MS analysis; format: ADME, organism-based; settings: in vivo
Caenorhabditis elegans [8] = assay: Toxicity in Caenorhabditis elegans; format: organism-based; settings: in vivo
Caenorhabditis elegans [9] = assay: Drug metabolism in Caenorhabditis elegans assessed as glucordinated metabolite formation after 12 hrs by LC/MS analysis; format: ADME, organism-based; settings: in vivo
Caenorhabditis elegans [10] = assay: Drug metabolism in Caenorhabditis elegans assessed as 3-iodo closantel formation after 12 hrs by LC/MS analysis; format: ADME, organism-based; settings: in vivo
HEK-293T [11] = assay: Protonophoric activity in human HEK293T/17 cells assessed as mitochondrial membrane depolarization at 50 uM for 30 mins by TMRE dye based flow cytometry; format: functional, cell-based
How it was run: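 Trypsinized HEK 293T/17 cells at 1–2 × 10^6/mL in 10% FBS DMEM, exposed to 50 μM compound or DMSO for 30 min at 37 °C. TMRE (~450 nM final) added for 30 min in the dark at 37 °C. Cells washed with 0.2% BSA/PBS; membrane polarization read by flow cytometry on 1–2 × 10^6 cells per sample.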

HEK-293T [12] = assay: Cytotoxicity against human HEK293T/17 cells assessed as cell viability at 1 to 10 uM for 24 hrs by MTS assay; format: cell-based
How it was run: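 HEK 293T/17 cells (2 × 10^4) plated and held 24 h at 37 °C, then treated at 1 and 10 μM final. MTS viability read at 0.5 and 24 h post-incubation.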

Onchocerca volvulus [13] = assay: Antiparasitic activity against Onchocerca volvulus assessed as inhibition of L3 to L4 larval molting at 1 uM for 24 hrs measured until 6 days by using inverted microscopic analysis in presence of PBMC; format: functional
How it was run: (§2)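 O. volvulus L3 larvae pre-incubated with compound for 24 h, then complete medium (20% heat-inactivated FCS) and normal PBMCs added; molting assessed on day 6. Combination lines use a 1:1 mix with CCCP, each at the stated concentration. Percent molting taken over 10 wells, on average 5–10 larvae per well.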

Caenorhabditis elegans [14] = assay: Drug accumulation in Caenorhabditis elegans at 10 uM after 12 hrs by LC-MS analysis; format: ADME, organism-based; settings: in vivo; how it was run: as §1
Onchocerca volvulus [15] = assay: Antiparasitic activity against Onchocerca volvulus assessed as inhibition of L3 to L4 larval molting at 10 uM for 24 hrs measured until 6 days by using inverted microscopic analysis in presence of PBMC; format: functional, organism-based; how it was run: as §2
Chitinase [16] = target: T1, Chitinase; assay: Competitive inhibition of Onchocerca volvulus L3 larvae chitinase using 20 uM 4-methylumbelliferyl-N,N',N''-beta-chitotrioside as substrate after 10 mins by microplate reader analysis
Onchocerca volvulus [17] = assay: Antiparasitic activity against Onchocerca volvulus assessed as inhibition of L3 to L4 larval molting at 0.5 uM for 24 hrs measured until 6 days by using inverted microscopic analysis in presence of PBMC and 0.5 uM protonophore CCCP; format: functional, organism-based; how it was run: as §2
Onchocerca volvulus [18] = assay: Antiparasitic activity against Onchocerca volvulus assessed as inhibition of L3 to L4 larval molting at 1 uM for 24 hrs measured until 6 days by using inverted microscopic analysis in presence of PBMC and 1 uM protonophore CCCP; format: functional, organism-based; how it was run: as §2
Onchocerca volvulus [19] = assay: Antiparasitic activity against Onchocerca volvulus assessed as inhibition of L3 to L4 larval molting at 100 uM for 24 hrs measured until 6 days by using inverted microscopic analysis in presence of PBMC; format: functional, organism-based; how it was run: as §2
Onchocerca volvulus [20] = assay: Antiparasitic activity against Onchocerca volvulus assessed as inhibition of L3 to L4 larval molting at 2.5 uM for 24 hrs measured until 6 days by using inverted microscopic analysis in presence of PBMC and 2.5 uM protonophore CCCP; format: functional, organism-based; how it was run: as §2

Structure (SMILES)	IC50 (Chitinase [1]) [nM]	Drug uptake (Caenorhabditis elegans [2])	Activity (HEK-293T [4])	Activity (HEK-293T [11])	inhibition (Onchocerca volvulus [15])	also measured
O=C(Nc1ccc(-c2ccc(Cl)cc2)cc1)c1cc(I)cc(I)c1O	370	Active	–	–	–	inhibition (Brugia malayi): inactive; inhibition (Entamoeba histolytica): inactive; inhibition [3]: Active; inhibition (Plasmodium falciparum): inactive
Cc1cc(C(C#N)c2ccc(Cl)cc2)c(Cl)cc1NC(=O)c1cc(I)cc(I)c1O (stereo not given) [CLOSANTEL]	–	Active	Active	Active	–	Drug metabolism (Caenorhabditis elegans [5]): metabolite_notdetected; Drug metabolism (Caenorhabditis elegans [6]): metabolite_detected; Drug metabolism (Caenorhabditis elegans [7]): metabolite_notdetected; Activity (Caenorhabditis elegans [8]): Non-toxic; Drug metabolism (Caenorhabditis elegans [9]): metabolite_notdetected; Drug metabolism (Caenorhabditis elegans [10]): metabolite_detected
O=C(Nc1ccc(Oc2ccc(Cl)cc2)c(Cl)c1)c1cc(I)cc(I)c1O [RAFOXANIDE]	340	1.55 nmol/mg	Active	Active	Active	Activity (HEK-293T [12]): Non-toxic; inhibition (Brugia malayi): inactive; inhibition at 1 µM (Onchocerca volvulus [13]): 84%; inhibition (Entamoeba histolytica): inactive; Drug uptake (Caenorhabditis elegans [14]): 1.73 nmol/mg; inhibition [3]: Active; Ki (Chitinase [16]): 130 nM
COc1c(I)cc(I)cc1C(=O)Nc1ccc(Oc2ccccc2)cc1	1280	–	inactive	inactive	–	–
O=C(Nc1ccc(-c2ccccc2)cc1)c1cc(I)cc(I)c1O	470	Active	–	–	–	inhibition (Brugia malayi): inactive; inhibition (Entamoeba histolytica): inactive; inhibition [3]: Active; inhibition (Plasmodium falciparum): inactive
Cc1ccc(-c2ccc(NC(=O)c3cc(I)cc(I)c3O)cc2)cc1	990	–	–	–	–	–
O=C(Nc1ccc(Oc2ccc(Cl)cc2)cc1)c1cc(I)cc(I)c1	870	Active	inactive	inactive	–	–
N#CC(C#N)=NNc1cccc(Cl)c1 [CARBONYL CYANIDE M-CHLOROPHENYLHYDRAZONE]	–	Active	–	–	Active	–
O=C(Nc1ccc(Oc2ccccc2)cc1)c1cc(I)cc(I)c1O	1980	–	Active	Active	–	–
COc1c(I)cc(I)cc1C(=O)O	–	–	–	–	inactive	–
O=C(Nc1ccc(Oc2ccccc2)cc1)c1cc(I)cc(I)c1	1060	–	inactive	inactive	–	–
COc1c(I)cc(I)cc1C(=O)Nc1ccc2ccccc2c1	890	Active	inactive	inactive	Active	inhibition (Onchocerca volvulus [13]): inactive; Drug uptake (Caenorhabditis elegans [14]): 1.28 nmol/mg
CN(C(=O)c1cc(I)cc(I)c1O)c1ccc(Oc2ccccc2)cc1	1810	–	–	–	–	–
Cc1ccc(Oc2ccc(NC(=O)c3cc(I)cc(I)c3O)cc2)cc1	1110	–	–	–	–	–
O=C(Nc1ccc(Oc2cccc(Cl)c2)cc1)c1cc(I)cc(I)c1O	1740	–	–	–	–	–
O=C(Nc1ccc(Oc2ccc(Cl)cc2)cc1)c1cc(I)cc(I)c1O	700	Active	Active	Active	Active	Activity (HEK-293T [12]): Non-toxic; inhibition (Brugia malayi): inactive; inhibition at 1 µM (Onchocerca volvulus [13]): 84%; inhibition (Entamoeba histolytica): inactive; inhibition [3]: Active
O=C(Nc1ccc2ccccc2c1)c1cc(I)cc(I)c1	1290	–	inactive	inactive	–	–
O=C(Nc1ccc(Oc2ccccc2Cl)cc1)c1cc(I)cc(I)c1O	1200	–	–	–	–	–
COc1c(I)cc(I)cc1C(=O)Nc1ccc(Oc2ccc(Cl)cc2)cc1	600	Active	inactive	inactive	Active	inhibition (Brugia malayi): inactive; inhibition (Onchocerca volvulus [13]): inactive; inhibition (Entamoeba histolytica): inactive; inhibition (Onchocerca volvulus [17]): inactive; inhibition (Onchocerca volvulus [18]): inactive; inhibition (Onchocerca volvulus [19]): Active; inhibition (Onchocerca volvulus [20]): Active; inhibition [3]: Active; inhibition (Plasmodium falciparum): inactive
O=C(Nc1ccc(Oc2ccc(F)cc2)cc1)c1cc(I)cc(I)c1O	1570	–	–	–	–	–
COc1c(I)cc(I)cc1C(=O)N(C)c1ccc(Oc2ccccc2)cc1	3710	–	inactive	inactive	–	–
O=C(Nc1ccc2ccccc2c1)c1cc(I)cc(I)c1O	940	Active	Active	Active	Active	Activity (HEK-293T [12]): Non-toxic; inhibition at 1 µM (Onchocerca volvulus [13]): 84%; Drug uptake (Caenorhabditis elegans [14]): 1.13 nmol/mg
